How the values were obtained:
[1] = biological target: T1, CB2 receptors (Mus musculus, UniProt P47936); assay: Blocking dissection study in LPS-5-day-treated CD1 mice; format: in vivo; conditions: for reduction of the specific binding of [11C]1 in whole brain: LPS-5-day mice, AM630 3 mg/kg or GW405833 2 mg/kg s.c., normalized uptake, 60 min, control CD1 mice as measure of non-specific binding
Procedure, shortened: (§1)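 Control CD1 mice, or CD1 mice 5 days after a single i.p. LPS dose (5 mg/kg in saline, strain O111:B4), received AM630 3 mg/kg or GW405833 2 mg/kg s.c. in DMSO; controls got DMSO vehicle. Radiotracer (~150 GBq/μmol) was given i.v. 30 min later, and tissues were harvested at 60 min and gamma-counted. Whole-brain uptake was %ID/g per body weight normalized by blood; mean ± SD, n=3.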

[2] = biological target: T1, CB2 receptors; assay: Blocking dissection study in control CD1 mice; format: in vivo; conditions: AM630 3 mg/kg or GW405833 2 mg/kg s.c., 60 min
Procedure, shortened: as §1

[3] = biological target: T1, CB2 receptors; format: in vivo; conditions: APPswe/PS1dE9 mice
[4] = biological target: T1, CB2 receptors; format: in vivo, mice
Procedure, shortened: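 Male CD1 mice got a single i.p. LPS dose (5 mg/kg in saline, strain O111:B4) 3 or 5 days before i.v. radiotracer; untreated CD1 mice served as controls. At 60 min, cerebellum, hippocampus, cortex, brainstem and rest of brain were dissected, weighed and gamma-counted. Uptake was %ID/g tissue (± SD, n=3), and regional ratios were taken as 5-day LPS over control.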

[5] = biological target: T1, CB2 receptors; assay: Baseline dissection biodistribution of [11C]1 in control CD1 mice; format: in vivo; conditions: i.v., whole body time-activity curve
Procedure, shortened: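 Male CD-1 mice (23-28 g) received the radiotracer (specific radioactivity ~150 GBq/μmol, in saline) by lateral tail vein. They were killed by cervical dislocation at various times after injection. Organs and brain were removed and dissected on ice, then weighed and gamma-counted (counting error below 3%) against injectate aliquots as standards. Uptake was expressed as %ID/g tissue.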

T1 sequence (P47936 whole entry): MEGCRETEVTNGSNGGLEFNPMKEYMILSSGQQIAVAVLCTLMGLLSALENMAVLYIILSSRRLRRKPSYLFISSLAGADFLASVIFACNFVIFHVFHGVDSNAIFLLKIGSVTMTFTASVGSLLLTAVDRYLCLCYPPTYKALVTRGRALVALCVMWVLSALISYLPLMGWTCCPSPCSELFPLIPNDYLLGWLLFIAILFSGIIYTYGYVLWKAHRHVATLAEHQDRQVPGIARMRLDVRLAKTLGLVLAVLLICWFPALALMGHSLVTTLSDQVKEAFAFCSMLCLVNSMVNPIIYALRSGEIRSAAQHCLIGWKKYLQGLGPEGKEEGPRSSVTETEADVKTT

Row | SMILES | reduction of the specific binding of [11C]1 in whole brain [1] [%] | difference in normalized whole brain uptake between baseline and blockade [2] | reduction of radioactivity uptake by blockade in cerebellum and brainstem ([3]; AM630, 60 min) | reduction of radioactivity uptake by blockade in cortex and rest of brain ([3]; AM630, 60 min) | uptake difference between baseline and blockade, brainstem ([3]; AM630 blockade, 60 min, brainstem) [%] | uptake difference between baseline and blockade, cerebellum ([3]; AM630 blockade, 60 min, cerebellum) [%] | uptake difference between baseline and blockade, cortex ([3]; AM630 blockade, 60 min, cortex) [%] | uptake difference between baseline and blockade, rest of brain ([3]; AM630 blockade, 60 min, rest of brain) [%] | increase of brain uptake versus control mice, LPS three days before (Group 2) ([4]; LPS-3-day-treated CD1 mice versus control, all brain regions) | regional uptake ratio of Group 3 to Group 1, cerebellum ([4]; LPS-5-day-treated versus control CD1 mice, %ID/g tissue, cerebellum) | regional uptake ratio of Group 3 to Group 1, cortex ([4]; LPS-5-day-treated versus control CD1 mice, %ID/g tissue, cortex) | regional uptake ratio of Group 3 to Group 1, hippocampus ([4]; LPS-5-day-treated versus control CD1 mice, %ID/g tissue, hippocampus) | regional uptake ratio of Group 3 to Group 1, rest of the brain ([4]; LPS-5-day-treated versus control CD1 mice, %ID/g tissue, rest of the brain) | uptake of [11C]1 in the brain ([5]; brain) [%ID/g tissue] | uptake of [11C]1 in the heart ([5]; heart) [%ID/g tissue] | uptake of [11C]1 in the intestine ([5]; intestine) [%ID/g tissue] | uptake of [11C]1 in the kidney ([5]; kidney) [%ID/g tissue] | uptake of [11C]1 in the liver ([5]; liver) [%ID/g tissue] | uptake of [11C]1 in the spleen ([5]; spleen) [%ID/g tissue] | specific CB2 cerebral uptake ([1]; LPS-induced mouse model of neuroinflammation, summary)
1 | COc1ccc2c(c1)c(CCN1CCOCC1)c(C)n2C(=O)c1cccc(Cl)c1Cl [GW405833] | 84 | little difference | – | – | – | – | – | – | – | – | – | – | – | – | – | – | – | – | – | –
2 | COc1ccc(C(=O)c2c(C)n(CCN3CCOCC3)c3cc(I)ccc23)cc1 [AM630] | 78 | little difference | insignificant reduction | significant reduction | 29 | 29 | 36 | 33 | – | – | – | – | – | – | – | – | – | – | – | –
3 | Cc1sc(=NC(=O)C2C(C)(C)C2(C)C)n(CCO[11CH3])c1C [[^11C]1] | – | – | – | – | – | – | – | – | insignificant increase | 1.8 | 1.7 | 1.9 | 1.5 | 0.3 | 0.7 | 1.5 | 2.2 | 4.9 | 1.3 | 78-84%

Reference: article PMC2903661 (Bioorganic & medicinal chemistry, 2010)
